MsrA inh: inhibits bovine methionine sulfoxide reductase A | AID 651718 | purified bovine MsrA, absorbance read-out | inhibition, % at 15.5 µM | 360,000 compounds, 0.75% hits; in the data active = inhibition above about 4.5%;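 note: 0% = vehicle wells with enzyme and 100% = reference inhibitor wells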
NR2E3 ag-1: activates human photoreceptor nuclear receptor NR2E3 | GST-NR2E3/biotin-RetCOR TR-FRET, 1536-well | Q9Y5X4 | 320,000 compounds, 0.12% hits | inhibition of corepressor binding, % at 4.78 µM;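 active = percent inhibition above the cutoff of mean plus 3 SD of all tested compounds, set per screening campaign, cut at about 20% in these data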;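 note: 0% = DMSO wells and 100% = biotin wells as full block of FRET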
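Material – GST-tagged NR2E3 plus biotinylated RetCOR corepressor · Quantity – NR2E3 fusion 1.35 nM · Times – 5 h incubation at 4 °C · Medium – pH 7.5 Tris-based buffer · Technique – TR-FRET, Eu(K)-anti-GST donor, streptavidin-D2 acceptor, ex 340, em 617/671 nm · Benchmarks – high control biotin, low control 0.6% DMSO · Format – 1536-well plates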
bovine MsrA act: activates bovine MsrA enzyme; purified bovine MsrA, absorbance read-out; activation, % at 10.6 µM; 360,000 compounds, 0.3% hits; in the data active = activation above about 7.5%;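 note: 0% = vehicle and 100% = reference activator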
NR2E3 ag-2: activates human NR2E3 receptor. Q9Y5X4. CHO-S Gal4-NCOR/VP16-NR2E3 two-hybrid, luciferase. inhibition of corepressor binding, % at 3.98 µM. 360,000 compounds, 0.35% hits;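 active = inhibition above the mean of all tested compounds plus 3 SD, cut at about 70% in these data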;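 note: 0% = DMSO with NR2E3 transfected cells and 100% = cells lacking NR2E3 construct; higher means lower luciferase signal from less NR2E3 corepressor binding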
NadD inh: blocks S. aureus nicotinate mononucleotide adenylyltransferase; 360,000 compounds, 0.78% hits; purified NadD enzyme, colorimetric absorbance read-out; inhibition, % at 20 µM; in the data active = inhibition above about 26%
GalR3 antagonist: human GalR3 antagonism; 360,000 compounds, 0.44% hits; O60755; inhibition, % at 3 µM; AID 651719; HEK293 GalR3-CNG cAMP membrane potential fluorescence; galR3 body fused to GalR1 C-terminus;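 active = inhibition above the screen-wide average plus 3 SD, cut at about 13% in these data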;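 note: forskolin and galanin both at EC90 stimulate the cells; cAMP rise reported by CNG channel membrane potential dye signal; 0% = forskolin plus galanin with DMSO and 100% = forskolin alone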
Target sequence (O60755 1-299 limits assumed): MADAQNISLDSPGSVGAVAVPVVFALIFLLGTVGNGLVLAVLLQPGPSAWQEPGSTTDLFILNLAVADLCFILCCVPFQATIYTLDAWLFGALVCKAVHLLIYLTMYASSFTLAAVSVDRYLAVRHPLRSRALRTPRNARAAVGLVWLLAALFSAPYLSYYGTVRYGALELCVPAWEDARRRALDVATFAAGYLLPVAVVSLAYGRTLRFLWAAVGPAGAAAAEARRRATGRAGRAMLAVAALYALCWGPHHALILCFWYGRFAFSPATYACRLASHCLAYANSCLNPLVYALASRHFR
NadD conf: confirmation of Staphylococcus aureus NadD inhibitors. shares compounds with NadD inh. purified S. aureus NadD, colorimetric enzyme assay. AID 624309. inhibition, % at 20 µM. 2,000 compounds, 13% hits; in the data active = inhibition mostly above about 42%, no sharp cut-off; inactive = mostly below about 42%
* marks the source's active call; other numbers are inactive results; / = no result shown. Shown are actives, neighbours in structure and some others; about 2.5% of the full set was active somewhere.

SMILES	MsrA inh	NR2E3 ag-1	bovine MsrA act	NR2E3 ag-2	NadD inh	GalR3 antagonist	NadD conf
COc1ccc(/C(C)=N/OCC(=O)Nc2nc3ccccc3s2)cc1OC	-1	1	-5	0	-15	-1	/
O=C(NC(=S)Nc1cc(-c2nc3ccccc3[nH]2)ccc1Cl)c1ccc2c(c1)OCO2	1	4	1	-105	30*	-11	47*
COc1cc(/C=N/Nc2ccc(Cl)c(C(=O)O)c2)ccc1OC(=O)c1ccc(F)cc1	0	1	-1	-33	18	-10	/
CC(C)(C)c1ccc(C2CC2C(=O)N/N=C\c2cc3ccccc3nc2Cl)cc1 (stereo not given)	1	3	0	-3	36*	-3	-1
O=C(COc1ccc(Cl)cc1)NCC(=O)N/N=C/c1cccs1	1	-4	-6	-9	0	-10	/
Cc1cccc(/C=C(\c2nc3ccccc3[nH]2)S(=O)(=O)c2ccccc2)c1	2	/	-5	43	-3	11	/
O=C(CSc1nnc(-c2ccc3c(c2)OCO3)o1)Nc1ncc(C(F)(F)F)cc1Cl	-1	1	0	-5	34*	0	5
Cc1nc(S/C(=C\c2ccc(OCc3ccccc3Cl)cc2)C(=O)O)n[nH]1	0	2	0	-24	63*	-6	13
N#CC1=C(N)n2c(s/c(=C\c3cccs3)c2=O)=C(C#N)C1c1cccs1 (stereo not given)	2	0	-3	-15	49*	-3	5
CC(=O)NCC(=O)N[C@@H](CC(=O)OCc1ccccc1)C(=O)OCc1ccccc1	1	-2	-3	-14	-5	-2	/
CCN1CCN(CC(=O)N2N=C(c3cccs3)CC2c2ccc(OC)c(OC)c2)C(=O)C1=O (stereo not given)	2	0	-3	-1	3	1	/
Cn1cnnc1SCc1ccc(-c2ccc(Br)cc2)o1	0	4	-1	-39	41*	-8	13
O=C1C=C(N2CCOCC2)CO1	-1	2	-3	-7	-4	-6	/
N#CCCN(CCC#N)S(=O)(=O)c1ccc(C(=O)Nc2nc(-c3ccccc3)c(C(=O)c3ccccc3)s2)cc1	0	2	-3	-33	36*	-8	1
O=C(O)CSc1c2c(nc3cc(C(=O)Nc4cccc(C(F)(F)F)c4)ccc13)CCC2	2	6	-2	4	34*	1	31
O=C1N=C(N2CCCC2)S/C1=C\c1ccccc1	5	-4	-4	-8	1	-6	/
Cc1ccc(N2CC(C(=O)Nc3nnc(SCC(=O)Nc4cc(C)on4)s3)CC2=O)cc1 (stereo not given)	-1	-1	-5	-18	39*	-3	2
O=c1/c(=C\c2cccc(O)c2)sc2nc(-c3ccccc3)c(-c3ccccc3)n12	1	-2	/	/	35*	1	-1
CCN(CC)C(=O)COC(=O)c1cc(-c2ccco2)nc2ccccc12	1	/	1	4	31*	0	21
COc1ccc2nc(/C(C#N)=C\c3ccc(Oc4ccc([N+](=O)[O-])cn4)cc3)[nH]c2c1	0	-3	-5	-93	35*	5	9
Cc1ccc(N2C(=O)C3CCCN3C2=S)cc1 (stereo not given)	0	2	-3	-15	2	-9	/
CCOc1ccc2nc(N3C(=O)/C(=C/c4ccccc4)NC3=S)sc2c1	0	-1	3	-128	33*	-4	8
O=C(N/N=C/c1ccccc1Cl)c1ccc(F)cc1	1	3	-4	-100	5	-8	/
Cc1ccc(C)c(S(=O)(=O)N2CCC(c3nc4c(nnn4Cc4ccc5c(c4)OCCO5)c(=O)[nH]3)CC2)c1	1	3	-2	-27	46*	4	10
Cc1oc(-c2cccs2)nc1CS(=O)CC(=O)NCCCN1CC(C)CC(C)C1 (stereo not given)	-1	3	-3	-3	1	/	/

Screening data as filed in PubChem.
